# Assay results from different studies.
# Lines come from different studies, so protocols differ. pEC50, pIC50, pKd, pKi: −log10 of the molar value.
# ADRA2C: Alpha-2C adrenergic receptor (ADRA2C, Homo sapiens, UniProt P18825)
# APLNR: Apelin receptor (APLNR, Homo sapiens, UniProt P35414)
# Si: Sucrase-isomaltase, intestinal (Si, Rattus norvegicus, UniProt P23739)
# ESR1: Estrogen receptor (ESR1, Homo sapiens, UniProt P03372)
# PLK4: Serine/threonine-protein kinase PLK4 (PLK4, Homo sapiens, UniProt O00444)
SMILES,target,assay,conditions,endpoint,value
COc1cc2c(cc1OC)CN(CCc1ccc(NC(=O)c3cccc4c(=O)c5cccc(OC)c5[nH]c34)cc1)CC2,ADRA2C,cell-free assay,,pKi,6.82
Clc1ccc(C(c2ccccc2Cl)C(Cl)(Cl)Cl)cc1 (stereo not shown),"Glucocorticoid receptor (NR3C1, Homo sapiens, UniProt P04150)",ligand displacement,,pIC50,5.57
CC(C)C[C@H](NC(=O)[C@H](CCCNC(=N)N)NC(=O)[C@H](CCCNC(=N)N)NC(=O)[C@H](CS)NC(=O)[C@H](CCCNC(=N)N)NC(=O)[C@H](CCC(=O)O)NC(=O)[C@H](CCCNC(=N)N)NC(=O)[C@@H](N)CO)C(=O)N[C@@H](Cc1c[nH]cn1)C(=O)N[C@@H](CO)C(=O)N[C@@H](CC(C)C)C(=O)N1CCC[C@H]1C(=O)N[C@@H](CC(C)C)C(=O)N[C@@H](Cc1ccccc1)C(=O)N1CCC[C@H]1C(=O)O,APLNR,"calcium signal, agonist, fluorescence",,pEC50,8.38
C[C@H](CCCOS(=O)(=O)O)[C@H]1CC[C@H]2[C@@H]3CC[C@H]4C[C@@H](O)CC[C@]4(C)[C@H]3CC[C@]12C,"cGMP-inhibited 3',5'-cyclic phosphodiesterase 3A (PDE3A, Homo sapiens, UniProt Q14432)","enzyme activity, inhibitor",,pIC50,5.15
CCCCCc1cc(O)c2c(c1)OC(C)(CCC=C(C)C)C=C2 (stereo not shown),Si,"enzyme activity, inhibitor, absorbance",,pIC50,3.27
CC(C)C[C@@H]1NC(=O)[C@H](CCCNC(=N)N)NC(=O)[C@@H]2CCCN2C(=O)[C@H](CCCNC(=N)N)NC(=O)[C@@H](NC(=O)[C@H](Cc2c[nH]cn2)NC(=O)[C@H](CCCCN)NC(=O)[C@@H]2CSSC[C@H](N)C(=O)N[C@@H](CCCNC(=N)N)C(=O)N3CCC[C@H]3C(=O)N[C@@H](CCCNC(=N)N)C(=O)N[C@@H](CC(C)C)C(=O)N2)CSSC[C@@H](C(=O)O)NC1=O,APLNR,"β-arrestin recruitment, antagonist",,pIC50,5.00
CC(c1ccccc1)(c1ccc(O)cc1)c1ccc(O)cc1,ESR1,"reporter gene, antagonist, luciferase",,pIC50,4.68
CC(C)C[C@H](NC(=O)[C@H](CC(C)C)NC(=O)[C@@H]1CCCN1C(=O)[C@H](C)NC(=O)[C@@H](NC(=O)[C@H](C)N)C(C)C)C(=O)N[C@@H](Cc1c[nH]cn1)C(=O)N[C@@H](CO)C(=O)N[C@H](C(=O)O)[C@@H](C)OP(=O)(O)O,PLK4,"binding, MST",pH 8,pKd,7.40
CCCCC1CNC2CCc3ccc(OC)cc3C12 (racemic),ADRA2C,"ligand displacement, radioligand",,pKi,6.21
CC(C)(C)C#Cc1cc(-c2ccnc(N)c2)cc2c(N)n[nH]c12,"Inhibitor of nuclear factor kappa-B kinase subunit beta (IKBKB, Homo sapiens, UniProt O14920)","enzyme activity, inhibitor, FRET",,pIC50,5.34
CC[C@H](C)[C@H](NC(=O)[C@H](CO)NC(=O)[C@H](Cc1c[nH]cn1)NC(=O)[C@H](Cc1ccccc1)NC(=O)[C@H](CCCCN)NC(=O)[C@H](CCCCN)NC(=O)[C@H](CS)NC(=O)[C@H](CC(C)C)NC(=O)[C@H](CCC(=O)O)NC(=O)[C@@H]1CCCN1C(=O)[C@@H](N)CO)C(=O)N1CCC[C@H]1C(=O)N[C@@H](CC(C)C)C(=O)N[C@@H](Cc1ccccc1)C(=O)N1CCC[C@H]1C(=O)O,APLNR,"calcium signal, agonist, fluorescence",,pEC50,6.90
CC(C)(c1ccc(O)cc1)c1ccc(C(C)(C)c2ccc(O)cc2)cc1,ESR1,"reporter gene, antagonist, luciferase",,pIC50,5.54
CC[C@H](C)[C@H](NC(=O)[C@H](CCCCN)NC(=O)[C@H](CCCCN)NC(=O)[C@H](C)NC(=O)[C@H](C)NC(=O)[C@@H](NC(=O)[C@H](CCCNC(=N)N)NC(=O)[C@H](CCSC)NC(=O)[C@H](CCC(N)=O)NC(=O)[C@H](CCC(=O)O)NC(=O)[C@H](CCCCN)NC(=O)[C@@H](N)CO)[C@@H](C)CC)C(=O)NCC(=O)N[C@@H](CC(C)C)C(=O)N[C@@H](CC(C)C)C(=O)N[C@@H](CCC(=O)O)C(=O)O,APLNR,"calcium signal, antagonist, fluorescence",,pIC50,4.69
CCCCCc1cc(O)c(C/C=C(\C)CCC=C(C)C)c(O)c1,Si,"enzyme activity, inhibitor, absorbance",,pIC50,3.21
CC[C@H](C)[C@H](NC(=O)[C@H](CCSC)NC(=O)[C@H](CCC(N)=O)NC(=O)[C@H](CCCNC(=N)N)NC(=O)[C@H](Cc1ccccc1)NC(=O)CN)C(=O)N[C@@H](C)C(=O)N[C@@H](CCCNC(=N)N)C(=O)N[C@@H](C)C(=O)N[C@@H](CCCCN)C(=O)N[C@@H](Cc1ccc(O)cc1)C(=O)N[C@@H](CCC(N)=O)C(=O)NCC(=O)N[C@@H](CC(C)C)C(=O)N[C@@H](CC(C)C)C(=O)N[C@@H](Cc1ccc(O)cc1)C(=O)O,APLNR,"calcium signal, agonist, fluorescence",,pEC50,6.21
CC[C@H](C)[C@H](NC(=O)[C@@H](N)CCC(=O)O)C(=O)N[C@@H](C)C(=O)N1CCC[C@H]1C(=O)N[C@H](C(=O)N[C@@H](CC(C)C)C(=O)N[C@@H](Cc1c[nH]cn1)C(=O)N[C@@H](CO)C(=O)N[C@H](C(=O)O)[C@@H](C)OP(=O)(O)O)C(C)C,PLK4,"binding, MST",pH 8,pKd,7.64
